PP1 counter = PP1-alpha (human) inhibition in PP5 counter-screen; P62136; purified PP1alpha, OMFP fluorescence; inhibition, % at 6.7 µM; 320,000 tested, 0.9% active; AID 2235;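 active means inhibition above the mean inhibition of all tested compounds plus 3 SD, computed separately for each screening campaign, cut at about 15% in these data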
STEP block = STEP (human) phosphatase inhibition; inhibition, % at 20 µM; recombinant STEP, OMFP fluorogenic substrate, fluorescence; 360,000 tested, 0.25% active; AID 588621;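 active means inhibition at 20 µM, scaled per plate between control wells, above about 37%, limit read from the data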;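 further: 0% = DMSO with enzyme and substrate and 100% = substrate only without enzyme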
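System: STEP (striatal-enriched tyrosine phosphatase) enzyme, cell-free; medium: Bis-Tris pH 6.0 buffer with DTT, detergent; dosing: 20 µM, 1% DMSO; times: reaction 20 min, ambient temperature; detection: fluorescence, 480/540 nm; read-out basis: normalized % inhibition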
LMPTP block = blocks human LMPTP phosphatase | recombinant LMPTP-A, OMFP fluorogenic substrate, fluorescence intensity | inhibition, % at 20 µM | 360,000 tested, 0.22% active;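 active means compounds that cut the enzyme signal by at least half of the control window in the single-dose screen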;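 further: plate controls were DMSO wells with enzyme plus substrate for no effect and substrate without enzyme for full effect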
Target sequence (P24666 whole entry, looked up): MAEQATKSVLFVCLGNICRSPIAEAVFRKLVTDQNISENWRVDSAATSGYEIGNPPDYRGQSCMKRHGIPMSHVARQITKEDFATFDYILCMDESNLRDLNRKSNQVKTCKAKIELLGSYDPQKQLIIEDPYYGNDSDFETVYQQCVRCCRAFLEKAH
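Assay system: LMPTP-A phosphatase enzyme | Input: 0.625 nM enzyme | Also added: Fluorogenic phosphatase substrate OMFP at 400 µM final | Compound dosing: One test concentration per compound, 20 µM, with 3% DMSO overall | Schedule: 50 min enzyme reaction at room temperature, protected from light | Signal: Fluorescence intensity | Benchmarks: no-enzyme and uninhibited controls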
PP5 primary = PP5 (human) phosphatase inhibition; P53041; purified PP5c, OMFP substrate fluorescence; inhibition, % at 6.7 µM; 320,000 tested, 0.18% active;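 active means inhibition above the campaign's mean inhibition across all tested compounds plus 3 SD, cut at about 9.5% in these data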;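 further: 0% = DMSO only and 100% = 100 µM cantharidin control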
Target sequence (P53041 whole entry, looked up): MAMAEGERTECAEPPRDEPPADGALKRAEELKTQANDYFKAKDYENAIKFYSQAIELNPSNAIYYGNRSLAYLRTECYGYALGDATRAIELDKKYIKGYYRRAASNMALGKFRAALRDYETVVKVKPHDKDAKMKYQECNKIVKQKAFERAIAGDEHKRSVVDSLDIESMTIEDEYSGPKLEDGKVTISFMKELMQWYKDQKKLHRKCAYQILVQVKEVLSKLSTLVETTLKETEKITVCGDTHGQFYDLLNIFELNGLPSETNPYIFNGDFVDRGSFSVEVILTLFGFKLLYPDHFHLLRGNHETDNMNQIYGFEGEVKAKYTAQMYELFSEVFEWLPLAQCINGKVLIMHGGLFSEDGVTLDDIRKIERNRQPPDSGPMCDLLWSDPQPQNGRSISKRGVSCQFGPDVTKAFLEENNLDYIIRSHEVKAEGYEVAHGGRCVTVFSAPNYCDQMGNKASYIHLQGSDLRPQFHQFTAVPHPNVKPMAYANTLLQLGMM
Scp1 inh = Scp-1 (human) phosphatase inhibition; Q9GZU7; Recombinant Scp1, phosphopeptide, malachite green phosphate absorbance; AID 493091; 340,000 tested, 0.88% active; inhibition, % at 20 µM;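 active means inhibition above about 50% at 20 µM, limit read from the data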;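 further: plate controls were DMSO wells with enzyme for no effect and wells lacking enzyme for full effect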
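Test system: SCP-1 phosphatase catalytic domain, residues 76-261 | Compound dosing: One concentration, 20 µM, with 1.0% DMSO | Schedule: 45 min room-temperature reaction, 5 min colour, 30 min stabiliser | Detection: Absorbance at 630 nm | Read-out basis: % inhibition of SCP-1 phosphate liberation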
Scp-1 conf = Scp-1 (human) inhibition, single-dose confirmed. shares compounds with Scp1 inh. recombinant SCP-1 catalytic domain, phosphate release, malachite green absorbance. inhibition, % at 20 µM. 2,500 tested, 61% active. AID 540281;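 further: plate controls were DMSO with enzyme for no effect and buffer wells lacking enzyme for full effect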
Scp-1 MG ctr = counter-screen for Scp-1 inhibitors: colorimetric interference; shares compounds with Scp1 inh; apparent inhibition (interference), % at 20 µM; 2,500 tested, under 10 active; Colorimetric interference counterscreen, malachite green absorbance 630 nm;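 further: compounds added after enzyme reaction finished so only phosphate colour detection is probed; plate controls were DMSO wells with completed Scp-1 reaction for no effect and substrate wells lacking enzyme for full effect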
Scp1 DSF = validation of human Scp-1 inhibitors by thermal shift binding | shares compounds with Scp1 inh | Recombinant SCP1, Sypro Orange thermal shift Tm | thermal shift relative to vanadate control, % at 40 µM | 1,500 tested, 25% active | AID 540329;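 active means substances whose mean melting-temperature shift, as a percentage of the reference inhibitor's shift, reaches about 5.3%, limit read from the data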;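 further: 0% = Tm of DMSO wells and 100% = Tm with sodium orthovanadate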
* = called active by the depositor. In the library only some 1.9% were active in any assay of this set; here they are far more common.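 How the source made its calls, unless noted: active means inhibition of at least 30% at 20 µM; inactive means the rest.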

What do the screens show for `CN1CCN(C(=O)c2cc3c(ccc4ccccc43)oc2=O)CC1`?
PP1 counter: -6; STEP block: 0; LMPTP block: -6; PP5 primary: -1; Scp1 inh: -6

Results for O=C(O)c1ccc(N2CCCCC2)cc1O ?
PP1 counter: -1; STEP block: -8; LMPTP block: 1; PP5 primary: -1; Scp1 inh: -4

How did CC(NC(=O)CSc1nnc(COc2ccccc2)o1)c1ccccc1 (stereo not drawn) do in these assays?
PP1 counter: -3; STEP block: 0; LMPTP block: 0; PP5 primary: 2; Scp1 inh: -12

Results for COc1ccc(-c2[nH]ncc2CN2CCC(N3CCSCC3)CC2)cc1F ?
PP1 counter: -4; STEP block: -4; LMPTP block: -1; PP5 primary: 2; Scp1 inh: -9

Results for CN(CCCC1CCCC1)C(=O)c1cc(COc2c(F)cccc2F)on1 ?
PP1 counter: 0; STEP block: 3; LMPTP block: 3; PP5 primary: 5; Scp1 inh: -7

Results for COc1cccc(/C=C2/SC(=O)N(C)C2=O)c1OCc1ccc(C(=O)O)cc1 ?
PP1 counter: -1; STEP block: 1; LMPTP block: 0; PP5 primary: -1; Scp1 inh: -6

What do the screens show for `CCN1C(=NCCOC)N[C@@H](c2cccc(C(F)(F)F)c2)C(C(=O)OC)=C1C`?
STEP block: 2; LMPTP block: -2; Scp1 inh: 56*; Scp-1 conf: 5; Scp-1 MG ctr: -9

What do the screens show for `C=CCn1c(N)c(C(=O)Nc2ccc(C)cc2)sc1=S`?
PP1 counter: -2; STEP block: -2; LMPTP block: -1; PP5 primary: 3; Scp1 inh: -3

How did COc1cccc(C(=O)OCC(=O)Nc2sc3c(c2C(N)=O)CCC3)c1O do in these assays?
PP1 counter: 8; STEP block: 5; LMPTP block: 11; PP5 primary: 0; Scp1 inh: 62*; Scp-1 conf: 72*; Scp-1 MG ctr: -6; Scp1 DSF: 9.7*

How did O=C(Cc1coc2cc3c(cc12)CCC3)OCc1cc(=O)n2c(n1)sc1ccccc12 do in these assays?
PP1 counter: 1; STEP block: 2; LMPTP block: 9; PP5 primary: 2; Scp1 inh: 63*; Scp-1 conf: 51*; Scp-1 MG ctr: -30; Scp1 DSF: 6.3*

What do the screens show for `CC[C@]1(C(=O)OC)[C@H]2C(=O)N(Cc3ccccc3)C(=O)[C@H]2[C@H]2CN=C(SCC3CC3)N21`?
STEP block: 1; LMPTP block: -2; Scp1 inh: 54*; Scp-1 conf: -2; Scp-1 MG ctr: -19

How did O=C(Nc1nnc(C2CC2)s1)C1CC(=O)N(c2ccc3c(c2)OCCO3)C1 (stereo not drawn) do in these assays?
PP1 counter: 4; STEP block: 3; LMPTP block: 3; PP5 primary: -2; Scp1 inh: 61*; Scp-1 conf: 56*; Scp-1 MG ctr: -18; Scp1 DSF: 2

How did O=C(Nc1ccc(S(=O)(=O)Nc2nccs2)cc1)c1nn(-c2ccc(F)cc2)ccc1=O do in these assays?
PP1 counter: 2; STEP block: 7; LMPTP block: 56*; PP5 primary: -1; Scp1 inh: 93*; Scp-1 conf: 59*; Scp-1 MG ctr: -22; Scp1 DSF: 4

How did CCN1C(=O)[C@@H]2[C@@H](c3ccc(-c4ccc5c(c4)OCO5)cc3)N3CCCC[C@@]3(C(=O)OC)[C@@H]2C1=O do in these assays?
PP1 counter: 4; STEP block: 3; LMPTP block: 2; PP5 primary: 3; Scp1 inh: -6

What do the screens show for `Cc1ccccc1CSCC(=O)NC(=O)NCc1ccco1`?
PP1 counter: 1; STEP block: 7; LMPTP block: 12; PP5 primary: 2; Scp1 inh: 56*; Scp-1 conf: 73*; Scp-1 MG ctr: -7; Scp1 DSF: -15

What do the screens show for `O=C(OCc1cc(=O)n2c(n1)sc1ccccc12)c1cccc(O)c1`?
PP1 counter: 3; STEP block: 0; LMPTP block: 8; PP5 primary: -3; Scp1 inh: 79*; Scp-1 conf: 58*; Scp-1 MG ctr: -19; Scp1 DSF: 5

How did CC1=CCC(C(=O)O)C(C(=O)NC2CCCCC2)C1 (stereo not drawn) do in these assays?
PP1 counter: -1; STEP block: 22; LMPTP block: 1; PP5 primary: 1; Scp1 inh: 100*; Scp-1 conf: 75*; Scp-1 MG ctr: -7; Scp1 DSF: -23

How did O=C(/C=C/c1ccco1)N1CCN(S(=O)(=O)c2ccccc2)CC1 do in these assays?
STEP block: 18; LMPTP block: 10; Scp1 inh: 73*; Scp-1 conf: 70*; Scp-1 MG ctr: -10; Scp1 DSF: -10

Results for O=C1Nc2ccc(S(=O)(=O)NCc3ccccn3)c3cccc1c23 ?
STEP block: 16; LMPTP block: 13; Scp1 inh: 86*; Scp-1 conf: 61*; Scp-1 MG ctr: -6; Scp1 DSF: -8

How did CCOc1ccc(N=C2NC(=O)S/C2=C\c2ccc(OC)cc2)cc1 do in these assays?
PP1 counter: 6; STEP block: 16; LMPTP block: 44; PP5 primary: 2; Scp1 inh: 61*; Scp-1 conf: 78*; Scp-1 MG ctr: -3; Scp1 DSF: 3

Results for CC#CC#Cc1cccc(=O)o1 ?
PP1 counter: -1; STEP block: 17; LMPTP block: 8; PP5 primary: 1; Scp1 inh: 54*; Scp-1 conf: 42*; Scp-1 MG ctr: -2; Scp1 DSF: -8

What do the screens show for `COc1ccccc1N1CCN(S(=O)(=O)c2ccc3c(c2)NC(=O)C(C)S3)CC1` (stereo not drawn)?
PP1 counter: 1; STEP block: 2; LMPTP block: 2; PP5 primary: 5; Scp1 inh: -6

What do the screens show for `CC(=O)Nc1ccc(NC(=O)CSc2nc(N)c(NC(=O)c3ccccc3F)c(=O)[nH]2)cc1`?
PP1 counter: 0; STEP block: 2; LMPTP block: 9; PP5 primary: -1; Scp1 inh: 53*; Scp-1 conf: 49*; Scp-1 MG ctr: -1; Scp1 DSF: -21

Assay outcomes: PubChem, several laboratories
